Compounds with a hit are over-represented: about 4% of the library has one in this group of screens.
KCNK9 inh: KCNK9 potassium channel inhibitors, primary screen, HEK293 cells, thallium flux; Potassium channel subfamily K member 9 (Homo sapiens), Q9NPC2; AID 488922, 2010; FluxOR thallium flux fluorescence; stronger effect = lower value; B-score at 10 µM; 310,000 tested, 1.2% active;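 active = ratio B-score over 3 SD below the library mean, with starting fluorescence within 5 SD of its mean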;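 note: negative B-score means less thallium flux so channel inhibition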
Target sequence (Q9NPC2 whole entry, looked up): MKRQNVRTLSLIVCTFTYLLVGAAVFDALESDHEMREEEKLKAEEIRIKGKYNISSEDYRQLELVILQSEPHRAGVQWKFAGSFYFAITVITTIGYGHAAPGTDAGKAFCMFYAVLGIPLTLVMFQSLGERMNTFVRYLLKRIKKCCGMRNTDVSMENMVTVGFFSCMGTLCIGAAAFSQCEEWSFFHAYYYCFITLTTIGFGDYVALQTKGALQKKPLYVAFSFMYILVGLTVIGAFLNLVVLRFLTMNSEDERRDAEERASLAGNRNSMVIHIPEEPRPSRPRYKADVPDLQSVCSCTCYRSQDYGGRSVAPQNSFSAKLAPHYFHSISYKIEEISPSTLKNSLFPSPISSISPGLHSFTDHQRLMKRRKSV
KCNQ1 block: inhibitors of human KCNQ1 channel, primary screen, cell-based, thallium flux, high-throughput; Potassium voltage-gated channel subfamily KQT member 1 (Homo sapiens), P51787; CHO-K1 KCNQ1, FluxOR thallium flux fluorescence; stronger effect = higher value; B-score at 10 µM; 310,000 tested, 1.3% active; AID 2642, 2010;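 active = compounds whose thallium flux B-score, printed positive for inhibition, exceeds three library SD while starting fluorescence stays within three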;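 note: channel opened by potassium depolarization with thallium stimulus after 20 min compound exposure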
PHOSPHO1 block: PubChem AID 1565 | Phosphoethanolamine/phosphocholine phosphatase (Homo sapiens), Q8TCT1 | recombinant PHOSPHO1, absorbance phosphatase assay | inhibition, % at 13.3 µM | 290,000 tested, 1.1% active; in the data active = inhibition above about 60%
Target sequence (Q8TCT1 whole entry, looked up): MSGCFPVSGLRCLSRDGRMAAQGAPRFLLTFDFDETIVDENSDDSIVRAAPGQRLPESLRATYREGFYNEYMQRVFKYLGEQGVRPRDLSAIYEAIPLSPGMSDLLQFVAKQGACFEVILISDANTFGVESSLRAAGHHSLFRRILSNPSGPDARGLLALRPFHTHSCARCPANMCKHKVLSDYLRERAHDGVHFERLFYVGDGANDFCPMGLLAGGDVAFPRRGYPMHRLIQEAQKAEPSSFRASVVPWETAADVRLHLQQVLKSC
KCNK3 block: human KCNK3 channel inhibitors, primary screen, CHO cells, FluxOR thallium flux, B-score; FluxOR fluorescence; stronger effect = lower value; Potassium channel subfamily K member 3 (Homo sapiens), O14649; 340,000 tested, 0.84% active; B-score at 10 µM;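 active = B-score under library mean minus 4 SD, starting fluorescence ratio at most library mean plus 5 SD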;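 note: more negative B-score means stronger inhibition of thallium flux through KCNK3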
KCNQ1 act: potentiators or activators of KCNQ1 channel, primary screen, cell-based, thallium flux, high-throughput; 310,000 tested, 0.35% active; CHO-K1 KCNQ1, thallium flux FluxOR fluorescence; stronger effect = higher value; B-score at 10 µM; AID 2648, 2010; Potassium voltage-gated channel subfamily KQT member 1 (Homo sapiens), P51787;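 active = fluorescence ratio B-score, a plate-corrected score, at least three library SD, with initial intensity B-score within 5 SD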
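assay system = CHO-K1 cells stably expressing KCNQ1 | medium = assay buffer, equal DMSO in all wells | timing = 37 °C overnight plating, 90-min dark dye load, 20-min compound pretreatment | measured by = kinetic FluxOR thallium fluorescence, 10-s 1-Hz baseline, 110-s post-stimulus read | measure = fluorescence change relative to baseline, converted to B score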
hERG rescue: hERG rescue from dofetilide block, primary screen, cell-based, CHO-hERG, FluxOR thallium flux, dofetilide IC70; AID 1511, 2009; dofetilide IC70 present; Voltage-gated inwardly rectifying potassium channel KCNH2 (Homo sapiens), Q12809; 310,000 tested, 0.51% active; activation (rescue from dofetilide block), less the hit threshold, % at 10 µM;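 active = activation above the mean of controls blocked by dofetilide plus 5 SD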;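 note: thallium influx through hERG after potassium depolarization seen as dye fluorescence rise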
KCNK3 confirm: retest of human KCNK3 channel inhibitors, confirmation, CHO cells, FluxOR thallium flux, triplicate | shares compounds with KCNK3 block | FluxOR fluorescence; 0% buffer, 100% carvedilol maximal block | ratio percent of control, % at 10 µM | 2,400 tested, 99% active | AID 651638, 2012;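 active = ratio percent of control, averaged over triplicates, above buffer control mean plus 5 SD, cut at about 64% in these data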;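 note: ratio is the fluorescence rise from min to max over baseline after thallium stimulus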
KCNK3 noninduced: thallium flux inhibition in non-induced cells, primary screen, counter-screen for KCNK3 inhibitor project, cell-based, non-induced KCNK3 line, FluxOR thallium, triplicate. thallium flux ratio (lower = more inhibition) at 10 µM. AID 651747, 2012. non-induced KCNK3 parental cells; stronger effect = lower value. shares compounds with KCNK3 block. 2,400 tested, 40% active;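 active = thallium flux ratio, averaged over three wells, more than 5 SD below the buffer control mean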;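 note: host cells are CHO cells without KCNK3 induction; ratio is peak minus trough fluorescence over baseline then normalized to buffer controls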
* hit, by the source's call; i = inactive; / = no result given.

SMILES	KCNK9 inh	KCNQ1 block	PHOSPHO1 block	KCNK3 block	KCNQ1 act	hERG rescue	KCNK3 confirm	KCNK3 noninduced
C=CS(=O)(=O)c1sc(Cl)c(N2CCOCC2)c1[N+](=O)[O-]	i	i	22	-9*	11*	-1	125*	0.12*
O=C(Nc1ccc(N2CCOCC2)cc1)c1ccc(Br)o1	i	i	37	i	i	-8	/	/
Cc1ccccc1Nc1nc(N)nc(-c2oc3ccccc3c2C)n1	-14*	i	-10	-10*	i	-15	117*	0.16*
CCN1CCSc2ccc(C(=O)NCc3cccc(Br)c3)cc21	-7*	i	33	-12*	i	-17	119*	i
CCOC(=O)C1CCN(C(=O)c2ccc(C)c(S(=O)(=O)N3CCCC3)c2)CC1	i	i	8	i	i	-9	/	/
O=C(NCCc1ccc(Cl)cc1)C1CCC(CNc2nc(=S)[nH]c3ccccc23)CC1 (configuration not stated)	i	i	20	i	i	-13	/	/
COc1ccccc1NC(=O)c1ccc(-c2nn(C)c(=O)c3ccccc23)cc1	i	i	18	-9.9*	i	-19	96*	i
COc1ccc(-c2csc3ncnc(N4CCN(c5ccc(OC)cc5)CC4)c23)cc1	i	i	18	-11*	i	-15	92*	i
COc1ccc(OC)c2c1sc(=NC(=O)C1COc3ccccc3O1)n2C (configuration not stated)	i	i	-6	-9.6*	i	-10	108*	i
CC(C)CC(c1nnnn1Cc1ccco1)N1CCN(c2cccc(Cl)c2)CC1 (configuration not stated)	i	i	-4	-10*	i	-5	126*	i
CCN(CC)C(=O)C1CCCN(c2ccc([N+](=O)[O-])cc2/C=N/NC(=O)c2cccc(O)c2)C1 (configuration not stated)	i	i	2	-14*	i	-8	91*	i
CC(C)N(Cc1ccccc1)C(=S)NC1CCCCC1	i	i	-21	-8.9*	i	-10	111*	i
CCCNC(=O)COC(=O)c1n[nH]c2ccccc12	i	i	20	i	i	-12	/	/
Cc1ccc2[nH]c3c(c2c1)CCCC3NC(=O)CCl (configuration not stated)	i	i	24	i	i	-10	/	/
Cc1ccc(C)c(CN2CCC(CNC(=O)CCc3nnc4ccc(N5CCC(C)CC5)nn34)CC2)c1	i	i	48	i	i	-15	/	/
CCc1nc(SCC(=O)Nc2nnc(CC)s2)c2c(C)c(C)sc2n1	i	i	16	i	i	-1	/	/
Cc1[nH]n(C(N)=S)c(=O)c1N=Nc1cc(-c2ccc(Br)cc2)[nH]n1	i	i	4	i	i	2	/	/
Cc1cccc(-c2nc3ccccc3c(=O)n2NC(=O)/C=C/c2ccc([N+](=O)[O-])cc2)c1	i	i	-16	i	i	-12	/	/
COc1ccc(Cn2nnnc2C(CC(C)C)N2CCN(c3ccccc3)CC2)cc1 (configuration not stated)	i	i	7	-9*	i	-11	100*	i
COc1cc(C(=O)Nc2scc(-c3ccc(Br)cc3)c2C(=O)O)cc(OC)c1OC	i	8*	/	-9.7*	i	-25	119*	0.15*
CC1CCCN(C(=O)CSc2nnc(-c3ccco3)n2C)C1 (configuration not stated)	i	i	-13	i	i	-2	/	/
COc1ccc(OC)c(/C=C/C(=O)N2CCCc3ccccc32)c1	i	i	4	-11*	i	-10	113*	i
CCn1c(/C=C/Nc2ccccc2)[n+](CC)c2ccc(Cl)cc21	i	i	0	i	i	-30	/	/
COc1ccc(NC(=O)CS(=O)c2ccccc2Cl)cc1 (configuration not stated)	i	i	48	i	i	-7	/	/
COC(=O)c1cccc(NC(=O)CC2C(=O)NCCN2C(=O)Nc2cc(C)cc(C)c2)c1 (configuration not stated)	i	i	13	-9.2*	i	-16	119*	0.14*
SMILES	KCNK9 inh	KCNQ1 block	PHOSPHO1 block	KCNK3 block	KCNQ1 act	hERG rescue	KCNK3 confirm	KCNK3 noninduced
COc1ccc(OC)c(S(=O)(=O)N2CCC(C(=O)Nc3ccccc3)CC2)c1	i	i	10	i	i	-10	/	/
Cc1ccsc1/C=N/NC(=S)NCCc1ccccc1	i	i	-16	i	i	-13	/	/
COc1cc(NC(=O)CSCC(=O)Nc2cccc(C(F)(F)F)c2)c(Cl)cc1Cl	i	7*	-3	-11*	i	-12	115*	i
Cc1ccc(S(=O)(=O)c2c(N)n(CCCN(C)C)c3nc4ccccc4nc23)cc1	i	i	37	i	i	-12	/	/
O=C(Nc1ccccc1)Nc1nc(-c2ccc(Cl)cc2)cs1	i	i	-6	i	i	-14	/	/
O=C(CCCc1ccccc1)Nc1ccnn1C1CCN(Cc2ccc(CO)o2)CC1	i	i	26	i	i	-6	/	/
Cc1ccc(S(=O)(=O)N(C)C)cc1-n1c(SCC(=O)N(C)C)nc2ccccc2c1=O	i	i	-6	i	i	-6	/	/
CCC(=O)N=c1sc2c(OC)ccc(OC)c2n1C	i	i	/	i	i	-11	/	/
Cn1ncc2c(=O)[nH]c(N)nc21	/	/	/	i	/	/	/	/
Cn1nnnc1Sc1ncnc2scc(-c3cc4ccccc4o3)c12	/	/	/	-13*	/	/	118*	i
Nc1ccc(/C=C/C(=O)c2cccs2)cc1	i	i	-11	-9.3*	i	-17	123*	0.093*
O=[N+]([O-])c1c(Nc2ccc(O)cc2)cc(Cl)c2nonc12	i	9*	18	-11*	i	-30	164*	0.054*
CC(=O)SCCC(=O)N1C(C)CCCC1C(=O)O (configuration not stated)	i	i	1	i	i	-7	/	/
O=C(CSc1nncc2ccccc12)N1CCOCC1	i	i	31	i	i	-12	/	/
CC(c1ccccc1)N1C(=O)c2ccc(C(=O)Nc3ccccc3C(=O)O)cc2C1=O (configuration not stated)	i	i	9	i	i	-18	/	/

Compound activity: PubChem, several laboratories
